This is an account of results in publication PMC9364358 (RSC Advances, 2022).

Structures are written as SMILES.

For assay [1], the system named is MOPC-315 cell line. The assay is described as follows: Cytotoxicity. The assay is classed as cell-based.
For assay [2], the system named is HDACs. The assay is described as follows: Fluorometric HDAC activity assay. It is filed as cell-based. Particulars: MCF-7 cells, 30 μM, 2 h. Summed up:
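MCF-7 cells grown in RPMI-1640 with 10% FBS and 1% penicillin at 37 °C, 5% CO2, then seeded at 5 × 10^3 cells/well. After 24 h, medium was replaced, and HDAC substrate plus test compound (final 30 μM) or trichostatin A was added for 2 h. Developer mix was then added for 30 min at 37 °C, and fluorescence was read (ex 368 nm, em 442 nm).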

Assay [3] concerns the target T1, HDAC6 (Homo sapiens, UniProt Q9UBN7).
T1 sequence (Q9UBN7 1-1215): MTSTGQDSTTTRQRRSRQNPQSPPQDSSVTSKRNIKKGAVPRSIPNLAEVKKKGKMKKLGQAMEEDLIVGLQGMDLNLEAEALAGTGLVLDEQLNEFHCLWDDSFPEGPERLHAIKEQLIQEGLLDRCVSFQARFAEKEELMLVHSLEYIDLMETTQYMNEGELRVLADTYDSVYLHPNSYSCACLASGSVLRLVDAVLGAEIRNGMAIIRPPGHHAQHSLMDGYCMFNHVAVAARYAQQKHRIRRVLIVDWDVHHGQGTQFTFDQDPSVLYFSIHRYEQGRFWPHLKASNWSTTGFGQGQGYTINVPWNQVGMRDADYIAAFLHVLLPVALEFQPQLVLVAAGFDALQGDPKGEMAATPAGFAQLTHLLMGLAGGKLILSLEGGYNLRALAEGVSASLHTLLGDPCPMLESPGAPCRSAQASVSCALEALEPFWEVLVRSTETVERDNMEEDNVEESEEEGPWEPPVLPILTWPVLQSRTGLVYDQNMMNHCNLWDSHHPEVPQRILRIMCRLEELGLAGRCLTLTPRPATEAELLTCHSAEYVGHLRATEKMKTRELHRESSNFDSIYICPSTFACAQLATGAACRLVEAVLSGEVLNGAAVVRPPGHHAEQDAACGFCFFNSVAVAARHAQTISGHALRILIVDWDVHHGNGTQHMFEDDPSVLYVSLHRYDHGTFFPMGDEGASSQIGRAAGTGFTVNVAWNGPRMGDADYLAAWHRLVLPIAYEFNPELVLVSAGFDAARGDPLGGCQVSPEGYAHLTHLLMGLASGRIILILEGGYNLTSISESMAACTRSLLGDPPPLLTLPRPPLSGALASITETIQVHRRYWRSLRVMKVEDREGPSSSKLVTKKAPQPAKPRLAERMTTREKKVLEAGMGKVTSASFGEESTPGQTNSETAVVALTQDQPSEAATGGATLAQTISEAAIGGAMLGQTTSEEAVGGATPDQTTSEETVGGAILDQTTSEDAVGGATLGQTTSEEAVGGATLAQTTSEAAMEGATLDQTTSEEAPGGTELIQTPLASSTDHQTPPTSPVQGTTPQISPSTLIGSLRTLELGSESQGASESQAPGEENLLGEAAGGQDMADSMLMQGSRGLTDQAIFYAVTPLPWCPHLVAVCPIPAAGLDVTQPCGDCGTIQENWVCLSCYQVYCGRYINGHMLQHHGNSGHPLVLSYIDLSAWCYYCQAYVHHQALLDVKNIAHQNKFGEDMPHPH
The assay is classed as biochemical. Summed up: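 HDAC6 enzyme was incubated 30 min with test compound at graded concentrations (DMSO) and HDAC substrate 2 (200 μM stock) in HDAC assay buffer with BSA (1 mg mL−1 stock). The reaction was stopped with HDAC assay developer for 15 min at room temperature, and fluorescence was read at 485/528 nm. A reference HDAC inhibitor served as positive control.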

One may read the IC50 as the point on the concentration scale where inhibition reaches its midpoint. The inhibition is the percentage by which the read-out fell short of the control. For `O=C(/C=C/c1cccc(S(=O)(=O)Nc2ccccc2)c1)NO` [Belinostat], half-maximal inhibition in assay [1] (Mus musculus, MOPC 315, 24 h, MOPC-315 cell line, 24 h incubation) (IC50) required 318 ± 49 nM. For the same compound, the Fold change in assay [1] (potency relative to belinostat (belinostat = 1.000), MOPC-315) was found to be 1.000. Moreover, the “pan-HDAC inhibitory activity (HDAC activity, fluorescence signal)” value in assay [2] is given as “the activity was decreased”. Also, the inhibition at 5 µM in assay [3] was 64.5%.
